Test results as given in PubChem BioAssay AID1381 (University of Pittsburgh Molecular Library Screening Center, 2008).
Out of some 220,000 compounds screened, about 1,000 (0.45%) were called active. This is one part of a sample in which actives are shown more often than they occur.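 How the source made its calls: active means plate z-score of nuclear minus cytoplasmic receptor signal below a set negative limit, without overly bright fluorescence or cell loss (cut at about -3.5 in these data, passing the limit was not always enough); inactive means the rest, inconclusive results apart.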

Experiment: inhibitors of GR-EGFP nuclear translocation, primary screen, dynein cargo transport inhibitor project, imaging, high-content, 3617.4 mouse cells (AID 1381)
Settings: at 20 µM, stimulated with dexamethasone, 1 µM
In short: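 Buffer or medium: tet-free medium with charcoal-stripped serum / Also added: dexamethasone agonist, 1.0 µM final, for 30 min / Timing: induction 48 h, compound 1 h, agonist 30 min / Measured by: high-content fluorescence imaging after fixation / Read-out: nuclear-to-cytoplasmic GR-EGFP distribution per well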

[1] = measured here: cell count per field
[2] = measured here: cytoplasmic GR-EGFP intensity, stronger effect = higher value
[3] = measured here: nuclear GR-EGFP intensity, stronger effect = lower value

SMILES | z-score (stronger effect = lower value) | z-score [1] | z-score [2] | z-score [3]
CCCc1nc2oc3c(=O)[nH]cnc3c2c2c1COC(C)(C)C2 | -0.456 (inactive) | 0.775 | -0.274 | -0.288
CCOc1ccc(Br)cc1S(=O)(=O)Nc1cccc(S(=O)(=O)N(CC)CC)c1 | -0.331 (inactive) | 0.488 | -0.167 | -0.464
O=C(CC(NC(=O)c1ccccc1)c1ccccc1)Nc1ccc(F)c(F)c1 (stereo unspecified) | -0.729 (inactive) | 0.477 | -0.215 | -0.567
Cc1ccccc1NC(=S)Nc1cccc([N+](=O)[O-])c1 | -0.523 (inactive) | -0.0166 | -0.193 | -0.37
CC(OC(=O)c1ccccc1N1C(=O)C2C3CCC(C3)C2C1=O)C(=O)c1ccccc1 (stereo unspecified) | 0.064 (inactive) | -1.14 | -0.233 | -0.118
Cc1ccc(OCC(=O)Nc2cccc3c2CCCC3)cc1C | -0.29 (inactive) | 0.502 | -0.193 | -0.445
COc1ccc(-c2noc(-c3cccc(OC)c3OC)n2)cc1OC | 1.03 (inactive) | -0.605 | -0.0658 | 0.927
O=S1(=O)CC/C(=N\Nc2ccc(F)cc2)c2ccsc21 | -0.204 (inactive) | -0.257 | -0.126 | -0.15
O=C(O)c1ccccc1OCc1ccccc1Cl | 1.56 (inactive) | -0.166 | -0.834 | 1.06
Cc1cc(-c2n[nH]c(=S)n2/N=C/c2ccco2)n[nH]1 | 0.146 (inactive) | -0.499 | -0.239 | -0.0329
COc1ccc(CS(=O)/C(Cl)=C(/Cl)C(=O)Nc2ccc(OC)nc2)cc1 (stereo unspecified) | -5.17 (active) | 0.13 | 3.61 | -2.19
COCCN(CCOC)C(=S)Nc1ccccc1Cl | -0.23 (inactive) | 0.546 | 0.025 | -0.44
Cc1cc(C(=O)NCCc2ccc(Cl)cc2)n(-c2ccccc2)n1 | -5.24 (active) | -1.31 | 0.343 | -3.12
COc1ccc(C2/C=C\CN(S(=O)(=O)c3cccs3)CC(=O)N2Cc2ccc(F)cc2)cc1 (stereo unspecified) | 1.14 (inactive) | -0.515 | -0.824 | 0.466
COc1cc2c(cc1OC)C(Nc1ccc(S(N)(=O)=O)cc1)=NC(C)(C)C2 | 0.371 (inactive) | 0.476 | -0.265 | 0.242
NS(=O)(=O)c1ccc(CCNC(=O)NC2CCCCC2)cc1 | 0.431 (inactive) | 0.299 | -0.269 | 0.126
CCOC(=O)C(=CNc1cccc(C)n1)C(=O)OCC | 0.995 (inactive) | 0.752 | -0.214 | 0.879
Cc1cccc(C)c1NC1=NC(=S)N(c2ccc(N(C)C)cc2)C1(C)C | 1.25 (inactive) | 0.0641 | -0.0144 | 0.985
O=C(CCl)Nc1cccc(CP(=O)(c2ccccc2)c2ccccc2)c1 | -3.86 (active) | 0.102 | 0.338 | -1.58
